The species entered for experiment [1] is Cavia porcellus. The experiment can be described thus: Compound was evaluated for antagonist potency against mu receptor. agonist TAPP by GPI (guinea pig ileum) assay. Format: functional.
For experiment [2], the species on record is Mus musculus. The experiment can be described thus: Compound was evaluated for its antagonist potency against delta agonist deltorphin I, by MVD assay(mouse vas deferens). Format: functional.
Experiment [3] concerns the target Delta-type opioid receptor (Rattus norvegicus, UniProt P33533). The experiment can be described thus: Binding affinity for Opioid receptor delta 1 determined by displacing [3H]-DSLET from rat brain membrane binding sites.
The target in experiment [4] is Mu-type opioid receptor (Rattus norvegicus, UniProt P33535). The experiment can be described thus: Binding affinity for Opioid receptor mu 1 determined by displacing [3H]DAMGO from rat brain membrane binding sites.
Chain of Mu-type opioid receptor (P33535 whole entry): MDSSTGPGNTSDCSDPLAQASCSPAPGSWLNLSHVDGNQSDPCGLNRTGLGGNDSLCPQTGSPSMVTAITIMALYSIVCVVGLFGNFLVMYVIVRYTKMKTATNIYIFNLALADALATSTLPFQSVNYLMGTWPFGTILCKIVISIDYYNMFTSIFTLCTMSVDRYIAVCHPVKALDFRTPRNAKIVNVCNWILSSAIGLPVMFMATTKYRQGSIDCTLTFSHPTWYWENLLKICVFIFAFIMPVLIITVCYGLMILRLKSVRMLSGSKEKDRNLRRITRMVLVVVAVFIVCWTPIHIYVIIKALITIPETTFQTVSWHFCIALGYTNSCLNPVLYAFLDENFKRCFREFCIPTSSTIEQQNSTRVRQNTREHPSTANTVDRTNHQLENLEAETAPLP
For experiment [5], the target named is Kappa-type opioid receptor (Cavia porcellus, UniProt P41144). The experiment can be described thus: Binding affinity for Opioid receptor kappa 1 determined by displacement of [3H]U-69593 from guinea pig brain membranes. Further details: species or system Membrane. The method in brief: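 Guinea pig brain membranes incubated 2 h at 0 °C with 0.80 nM [3H]U69,593. IC50 taken from log dose-displacement curves; Ki by Cheng-Prusoff using Kd 2.9 nM.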
Chain of Kappa-type opioid receptor (P41144 whole entry): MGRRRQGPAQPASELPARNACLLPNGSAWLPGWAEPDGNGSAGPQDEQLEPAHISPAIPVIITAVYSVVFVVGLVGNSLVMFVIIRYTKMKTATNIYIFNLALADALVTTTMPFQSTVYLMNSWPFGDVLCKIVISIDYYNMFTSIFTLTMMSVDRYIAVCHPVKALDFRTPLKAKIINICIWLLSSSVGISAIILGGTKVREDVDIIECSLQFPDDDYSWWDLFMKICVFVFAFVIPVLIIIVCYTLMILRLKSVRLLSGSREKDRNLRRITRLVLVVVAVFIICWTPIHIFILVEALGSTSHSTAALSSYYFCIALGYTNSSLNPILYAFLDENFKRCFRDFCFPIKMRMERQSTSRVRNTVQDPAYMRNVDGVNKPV

The species named for experiment [6] is Mus musculus. The experiment can be described thus: Compound was evaluated for its antagonist potency against delta agonist […] by MVD assay(mouse vas deferens). Format: functional.
The species entered for experiment [7] is Cavia porcellus. The experiment can be described thus: Compound was evaluated for inhibition of electrically evoked contractions of the GPI (guinea pig ileum). Format: functional. The method in brief: (§1)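 Inhibition of electrically evoked contractions of guinea pig ileum. Each preparation also run with a [Leu5]enkephalin standard dose-response curve, and test IC50 values normalised against it.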

The species named for experiment [8] is Cavia porcellus. The experiment can be described thus: Compound was evaluated for inhibition of electrically evoked contractions of the GPI (guinea pig ileum); PA=Partial agonist. Format: functional. The method in brief:
as §1

The species entered for experiment [9] is Rattus norvegicus. The experiment can be described thus: Analgesic Potency of compound in Comparison with Morphine evaluated by rat tail flick test. Format: functional. For orientation: Hot-plate and tail-flick tests time the reaction to a heat stimulus.

Square brackets hold non-standard residues; d marks the D form. Peptide text beside a SMILES is read from it. NMeDmt = CN[C@@H](Cc1c(C)cc(O)cc1C)C(=O)O; Dmt = Cc1cc(O)cc(C)c1C[C@H](N)C(=O)O; Tic = O=C(O)[C@@H]1Cc2ccccc2CN1

As a reminder, the Ki is the equilibrium dissociation constant of an inhibitor or competing ligand from its target. A higher Ki goes with a looser hold on the target. For orientation: IC50 means the concentration that inhibits the measured activity by half. High values mean weaker potency, low ones greater potency.

Chain of Delta-type opioid receptor (P33533 whole entry): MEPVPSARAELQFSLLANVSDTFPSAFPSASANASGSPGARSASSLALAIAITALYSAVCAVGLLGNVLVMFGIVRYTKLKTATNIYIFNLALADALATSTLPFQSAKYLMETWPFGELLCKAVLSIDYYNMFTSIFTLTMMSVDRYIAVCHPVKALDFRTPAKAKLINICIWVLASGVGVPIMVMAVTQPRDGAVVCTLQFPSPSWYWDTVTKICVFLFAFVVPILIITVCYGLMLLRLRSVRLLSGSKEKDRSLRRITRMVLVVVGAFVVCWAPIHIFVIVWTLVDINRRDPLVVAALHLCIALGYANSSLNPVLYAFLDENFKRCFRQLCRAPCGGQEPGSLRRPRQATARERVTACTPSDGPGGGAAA

With `CN[C@@H](Cc1c(C)cc(O)cc1C)C(=O)N1Cc2ccccc2CC1CN[C@@H](Cc1ccccc1)C(=O)N[C@@H](Cc1ccccc1)C(N)=O` (stereo partly drawn), the Ke was found to be 64.5 nM in experiment [1], 54.4 nM in [2] and 22.1 nM in experiment [6]. The Ki in experiment [3] is 0.061 µM; in [4], 0.0762 µM; in [5], more than 1 µM.
With `Cc1cc(O)cc(C)c1C[C@H](N)C(=O)N1Cc2ccccc2CC1CN[C@@H](Cc1ccccc1)C(=O)N[C@@H](Cc1ccccc1)C(N)=O` (stereo partly drawn), the IC50 in experiment [7] stood at 0.00771 µM. For the same molecule, the values for the Ke in [2] and in experiment [6] were 0.486 nM and 0.537 nM, respectively. In [5], this molecule displayed a Ki of more than 1 µM.
On to `Cc1cc(O)cc(C)c1C[C@H](N)C(=O)N1Cc2ccccc2C[C@H]1C(=O)N[C@@H](Cc1ccccc1)C(=O)N[C@@H](Cc1ccccc1)C(N)=O` (H-[Dmt][Tic]FF-NH2), for which the Ki in [5] was more than 1 µM.
Consider `CN[C@@H](Cc1c(C)cc(O)cc1C)C(=O)N1Cc2ccccc2C[C@H]1C(=O)N[C@@H](Cc1ccccc1)C(=O)N[C@@H](Cc1ccccc1)C(N)=O` (H-[NMeDmt][Tic]FF-NH2), for which the Ke in experiment [2] is reported as 0.233 nM; in experiment [6], 0.235 nM. Further, the IC50 entry in experiment [8] is recorded as “Partial agonist”. Moreover, the Ki in [3] was 0.000393 µM; in experiment [4], 0.00408 µM; in experiment [5], more than 1 µM.
`CN1CC[C@]23c4c5ccc(O)c4O[C@H]2[C@@H](O)C=C[C@H]3[C@H]1C5` [MORPHINE] displayed an ED50 in experiment [9] of 0.11 µg.

For the origin of these results see ChEMBL document CHEMBL1132372, “The opioid mu agonist/delta antagonist DIPP-NH(2)[Psi] produces a potent analgesic effect, no physical dependence, and less tolerance than morphine in rats” (J Med Chem, 1999).
